Data taken from ChEMBL document CHEMBL3813661, “Humudifucol and Bioactive Prenylated Polyphenols from Hops (Humulus lupulus cv. "Cascade")” (J Nat Prod, 2016).
Values belong to the compound of their own block, whether it stands above or below them.

Key:
[1] = biological target: T1, Polyunsaturated fatty acid 5-lipoxygenase (Homo sapiens, UniProt P09917); experiment: Inhibition of recombinant human 5-LO expressed in Escherichia coli MV1190 cells preincubated for 10 mins followed by addition of arachidonic acid as substrate measured after 10 mins by RP-HPLC method
T1 sequence (P09917 whole entry): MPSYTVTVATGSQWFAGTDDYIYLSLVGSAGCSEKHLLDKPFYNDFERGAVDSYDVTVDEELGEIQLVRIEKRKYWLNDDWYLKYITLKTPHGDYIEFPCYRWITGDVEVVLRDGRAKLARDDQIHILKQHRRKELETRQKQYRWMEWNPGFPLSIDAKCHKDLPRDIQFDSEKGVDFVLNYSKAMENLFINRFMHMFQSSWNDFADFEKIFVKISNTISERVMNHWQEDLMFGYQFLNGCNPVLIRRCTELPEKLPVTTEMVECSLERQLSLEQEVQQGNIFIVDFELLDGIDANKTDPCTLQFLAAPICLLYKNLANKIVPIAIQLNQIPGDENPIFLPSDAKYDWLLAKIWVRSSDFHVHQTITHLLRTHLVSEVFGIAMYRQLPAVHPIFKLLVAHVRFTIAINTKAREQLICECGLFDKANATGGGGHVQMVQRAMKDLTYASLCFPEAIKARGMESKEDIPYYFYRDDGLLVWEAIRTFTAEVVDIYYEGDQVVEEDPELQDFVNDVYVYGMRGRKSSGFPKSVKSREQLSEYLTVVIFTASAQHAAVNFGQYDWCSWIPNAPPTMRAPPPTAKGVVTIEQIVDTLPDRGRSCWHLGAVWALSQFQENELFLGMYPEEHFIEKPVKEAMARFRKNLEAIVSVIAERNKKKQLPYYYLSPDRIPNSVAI
How it was run: (§1)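 Recombinant human 5-LO expressed at 27 °C in E. coli MV1190 and partially purified from the 40000g supernatant on ATP-agarose. Enzyme taken up in PBS with 1 mM EDTA plus 1 mM ATP and preincubated with compound on ice 10 min. After 30 s at 37 °C, 2 mM CaCl2 and 20 μM AA added for 10 min. Stopped with methanol, products measured by RP-HPLC. Mean ± SEM, 3–4 experiments.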

[2] = biological target: T2, Prostaglandin E synthase (Homo sapiens) (UniProt O14684); experiment: Inhibition of mPGES-1 in microsomes of IL1-beta induced human A549 cells assessed as PGE2 formation by measuring enzyme residual activity at 10 uM preincubated for 15 mins followed by addition of PGH2 as substrate measured after 1 min by RP-HPLC method relative to control
T2 sequence (whole entry): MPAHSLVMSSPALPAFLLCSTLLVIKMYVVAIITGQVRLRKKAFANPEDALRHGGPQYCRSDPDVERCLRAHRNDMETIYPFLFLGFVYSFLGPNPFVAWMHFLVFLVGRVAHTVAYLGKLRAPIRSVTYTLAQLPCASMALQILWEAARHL
How it was run: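 Microsomes from A549 cells stimulated with IL-1β (1 ng/mL) for 48 h, diluted in 0.1 M potassium phosphate pH 7.4 with 2.5 mM glutathione. Compound or vehicle added for 15 min at 4 °C, then 20 μM PGH2 for 1 min at 4 °C. Stopped with FeCl2/citric acid containing 11β-PGE2. PGE2 measured by solid-phase extraction and RP-HPLC. Residual activity as % of control, mean ± SEM, 3–4 experiments.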

[3] = biological target: T1, Polyunsaturated fatty acid 5-lipoxygenase; experiment: Inhibition of 5-LO in human polymorphonuclear leukocytes preincubated for 10 mins followed by addition of arachidonic acid as substrate measured after 10 mins by HPLC method; type: cell-based
[4] = biological target: T3, Polyunsaturated fatty acid 5-lipoxygenase (Homo sapiens) (UniProt P09917); experiment: Inhibition of recombinant human 5-LO expressed in Escherichia coli MV1190 cells assessed as residual activity preincubated for 10 mins followed by addition of arachidonic acid as substrate measured after 10 mins by RP-HPLC method relative to control; how it was run: as §1
T3 sequence (whole entry): T1 sequence (P09917 whole entry)

[5] = biological target: T3, Polyunsaturated fatty acid 5-lipoxygenase (Homo sapiens); experiment: Inhibition of 5-LO in human polymorphonuclear leukocytes assessed as residual activity at 10 uM preincubated for 10 mins followed by addition of arachidonic acid as substrate measured after 10 mins by HPLC method relative to control; type: cell-based

Structure (SMILES): CC(C)=CCC1=C2O[C@@H](C(C)(C)O)C[C@@]2(O)C(=O)C(C(=O)CC(C)C)=C1O
IC50 ([1]; read-out: IC50): > 10 µM | Activity [2]: 52.7% | IC50 [3]: Not Active | Activity [4]: 90.8%

Structure (SMILES): CC(C)=CCC1=C(O)[C@](O)(CC=C(C)C)C(=O)C(C(=O)CC(C)C)=C1O
IC50 ([1]; read-out: IC50): 9.3 µM | Activity [2]: 49.7% | IC50 ([3]; read-out: IC50): > 10 µM | Activity [5]: 63.1%

Structure (SMILES): COc1cc2c(c(O)c1C(=O)/C=C/c1ccc(O)cc1)C=CC(C)(C)O2 [XANTHOHUMOL C]
IC50 ([1]; read-out: IC50): > 10 µM | Activity [2]: 35.3% | IC50 ([3]; read-out: IC50): > 10 µM | Activity [5]: 56.8% | Activity [4]: 58%

Structure (SMILES): CC(C)=CCc1c(O)cc(O)c2c1O[C@H](c1ccc(O)cc1)CC2=O
IC50 ([1]; read-out: IC50): > 10 µM | Activity [2]: 56.5% | IC50 ([3]; read-out: IC50): > 10 µM | Activity [5]: 87.5% | Activity [4]: 66.7%

Further lines, results first:

IC50 [1]: Not Active | Activity [2]: 40.2% | IC50 [3]: Not Active
Structure (SMILES): CC(C)=CCc1c(O)cc(O)c(-c2c(O)cc(O)c(CC=C(C)C)c2O)c1O

IC50 ([1]; read-out: IC50): 2.1 µM | Activity [2]: 32.3% | IC50 ([3]; read-out: IC50): 2.9 µM
Structure (SMILES): COc1cc(O)c(CC=C(C)C)c(O)c1C(=O)/C=C/c1ccc(O)cc1 [XANTHOHUMOL]

IC50 ([1]; read-out: IC50): 5.9 µM | Activity [2]: 32.8% | IC50 ([3]; read-out: IC50): > 10 µM | Activity [5]: 57.5%
Structure (SMILES): CC(C)=CCC1(O)C(=O)C(CC=C(C)C)(CC=C(C)C)C(=O)C(C(=O)C(C)C)=C1O (stereo not drawn)
